# GalR3 antag = GalR3 antagonists in HEK293 cells, primary screen, cell-based, fluorescence readout; Galanin receptor type 3 (Homo sapiens), O60755; HEK293 GalR3-CNG cAMP membrane potential fluorescence; galR3 body fused to GalR1 C-terminus; inhibition, % at 3 µM; 360,000 tested, 0.44% active;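 active = inhibition above the screen-wide average plus 3 SD, cut at about 13% in these data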;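 also: forskolin and galanin both at EC90 stimulate the cells; cAMP rise reported by CNG channel membrane potential dye signal; 0% = forskolin plus galanin with DMSO and 100% = forskolin alone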
# Target sequence (O60755 1-299 limits assumed): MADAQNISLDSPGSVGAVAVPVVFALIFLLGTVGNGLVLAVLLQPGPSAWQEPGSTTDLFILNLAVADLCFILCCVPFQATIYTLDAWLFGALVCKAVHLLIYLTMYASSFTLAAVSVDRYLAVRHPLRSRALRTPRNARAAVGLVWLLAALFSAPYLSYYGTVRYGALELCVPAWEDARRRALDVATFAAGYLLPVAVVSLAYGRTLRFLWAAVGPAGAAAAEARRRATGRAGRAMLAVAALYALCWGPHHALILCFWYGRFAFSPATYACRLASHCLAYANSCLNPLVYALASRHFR
# OX1R antag-1 = antagonists of human orexin 1 receptor (OX1R) | 330,000 tested, 1.8% active | inhibition, % at 6.6 µM | Orexin/Hypocretin receptor type 1 (Homo sapiens), O43613 | OX1R-expressing cells, FRET antagonist read-out; in the data active = inhibition mostly above about 38%, no sharp cut-off; inactive = mostly below about 40%;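 also: 0% = agonist challenge alone and 100% = reference antagonist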
# GPR7 antagonist = GPR7 receptor antagonists, primary screen, cell-based, fluorescence, single concentration | 290,000 tested, 1.1% active | AID 1861, 2009 | inhibition, % at 4.4 µM | Neuropeptides B/W receptor type 1 (Homo sapiens), P48145 | GPR7-expressing cells, fluorescence antagonist assay; in the data active = inhibition above about 16%, passing the limit was not always enough;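 also: cells stimulated with the agonist NPW; 0% = agonist with vehicle and 100% = vehicle without agonist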
# OX1R antag-2 = OX1R (HCRTR1) antagonists, primary screen, fluorescence, CHO/OX1R cells, Fluo-8 calcium, orexin A; inhibition, % at 5 µM; 330,000 tested, 0.43% active; Fluo-8 calcium fluorescence; Orexin/Hypocretin receptor type 1 (Homo sapiens), O43613; AID 434989, 2010;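 active = inhibition above its plate's threshold, mean inhibition of all tested compounds on the plate plus 3 SD, cut at about 37% in these data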;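 also: 0% = orexin A challenge wells and 100% = SB-334867-A antagonist wells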
# CHO parental Ca = ATP-evoked calcium signal inhibitors, parental CHO, primary screen, counter-screen for OX1R antagonist project, cell-based, fluorescence, Fluo-8 calcium dye; 330,000 tested, 0.63% active; inhibition, % at 5.6 µM; parental CHO-K1, ATP-induced calcium, Fluo-8 fluorescence; AID 463079, 2010;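 active = inhibition above that plate's mean sample inhibition plus 3 SD, cut at about 26% in these data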;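 also: 0% = ATP-challenged DMSO wells and 100% = DMSO wells without ATP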
#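 Assay system: untransfected parental CHO cell line. Also added: ATP agonist challenge. Dosing: one dose, 5.6 µM nominal. Measured by: Fluo-8 fluorescence. Read-out: % inhibition. Benchmarks: ATP wells versus no-ATP DMSO wells. Repeats: no replicates.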
# GPR7 antag cf = GPR7 receptor antagonists, confirmation, cell-based, fluorescence, single concentration | shares compounds with GPR7 antagonist | GPR7-expressing cells, calcium fluorescence antagonist mode | inhibition, % at 4.4 µM | 2,400 tested, 52% active | AID 1952, 2009; in the data active = inhibition above about 24%;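 also: stimulated with the GPR7 agonist NPW; 0% = agonist plus vehicle and 100% = vehicle alone without agonist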
# MCHR1 antag = MCHR1 antagonists in cells, counter-screen for GPR7 antagonist project, cell-based, fluorescence, human | 2,400 tested, 62% active | inhibition, % at 4.4 µM | shares compounds with GPR7 antagonist | AID 2148, 2009 | MCHR1-expressing cells, fluorescence antagonist assay; in the data active = inhibition above about 22%;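 also: 0% = vehicle with agonist and 100% = vehicle without agonist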
# An asterisk follows results filed as active; x = no result given. Sampled rows, rich in hits. Any-hit rate of the full collection: about 3.1%.
SMILES,GalR3 antag,OX1R antag-1,GPR7 antagonist,OX1R antag-2,CHO parental Ca,GPR7 antag cf,MCHR1 antag
CCc1ccc(-n2c(SCC(=O)N3Cc4ccccc4CC3C(=O)O)nnc2-c2ccncc2)cc1 (stereo not drawn),-6,16,21*,-4,-23,3,-2
COc1ccc2cc3cc(C(=O)NCCN4CCN(Cc5ccccc5)CC4)oc3nc2c1,-7,61,-1,-38,-33,x,x
N#Cc1nc(COc2ccccc2)oc1N1CCN(Cc2ccccc2)CC1,-6,16,26*,-26,-12,33*,52*
O=C(CN1CCN(S(=O)(=O)c2ccc(Br)cc2)CC1)Nc1ccc(F)cc1,-3,28,30*,-12,22,39*,26*
Cc1ccc(S(=O)(=O)N(C)/N=C/c2ccc(C(=O)O)cc2)cc1,0,27,-35,-9,-4,x,x
Cc1ccc(OCC(=O)N/N=C\c2ccc(O)c([N+](=O)[O-])c2)c([N+](=O)[O-])c1,-4,33,-2,-21,-1,x,x
COc1cccc(/C=N/NC(=O)c2cnccn2)c1,-6,18,11,-6,-6,x,x
COc1ccc(CCNC(=O)COC(=O)c2ccc(Br)o2)cc1OC,-5,14,29*,-12,-10,-14,16
COc1ccccc1CC(=O)Nc1ccc2c(c1)C(=O)NC2=O,0,17,33*,0,4,23,16
Oc1cccc(CN2CCCCC2)c1,x,8,2,-3,2,x,x
CC(=O)O[C@H]1C=C[C@@H](NC(=O)OC(C)(C)C)C1,-5,x,x,x,x,x,x
COc1ccccc1/C=C/C(=O)NNC(=O)c1cccs1,-6,27,30*,4,-6,-3,4
CC(C)C(=O)NC(c1ccc([N+](=O)[O-])cc1)c1c(O)ccc2ccccc12 (stereo not drawn),-7,27,-4,5,18,x,x
CCn1c(-c2ccc(N(C)C)cc2)nc2ccccc21,-6,7,37*,-30,-8,17,26*
CCN(CC)c1ccc(C(=O)O)cc1,-5,10,-8,-7,-1,x,x
c1csc(CNc2nc(NCC3CCCCC3)c3sccc3n2)c1,1,x,x,x,x,x,x
O=C(NCCc1ccccn1)c1c(-c2ccccc2)sc2ccccc12,-9,21,x,-5,-16,x,x
Cc1ccccc1CN1CCc2c(OCC(=O)N3CCCc4ccccc43)cccc2C1=O,-2,28,22*,12,-2,31*,60*
CN(C)S(=O)(=O)n1cc(/C=C(\NC(=O)c2ccccc2Cl)C(=O)N2CCCC2)c2ccccc21,-3,3,31*,-7,-19,10,34*
CCOC(=O)C1=C(C(=O)OCC)C2N(Cc3ccc(C#N)cc3)c3ccccc3[C@@]23C[C@@H](C(=O)OC)N(S(=O)(=O)c2ccc(C#N)cc2)C3=N1 (stereo partly drawn),-5,x,x,x,x,x,x
CCCCc1c(-c2ccccc2OC)ncn1Cc1ccccc1C,-8,x,x,x,x,x,x
COc1ccc(-c2n[nH]c(C(F)(F)F)c2-c2cc3ccccc3o2)c(O)c1,-6,2,29*,52*,78*,32*,71*
O=C(NCCc1ccccc1F)C1CCCN1S(=O)(=O)c1ccc2ccccc2c1 (stereo not drawn),-6,18,23*,-5,-30,10,22*
COCCN1C(=O)CSCC1(C)C(=O)Nc1c(C)cccc1C (stereo not drawn),-1,x,x,x,x,x,x
CC(C)Nc1nnc(SCc2cc(=O)n3ccsc3n2)s1,1,23,25*,-18,-2,-4,-12
C[C@@H]1CN([C@@H](C)CO)C(=O)CCCn2cc(nn2)CO[C@H]1CN(C)S(=O)(=O)c1ccc(Cl)cc1,-6,x,x,x,x,x,x

# Screening results from PubChem BioAssay.
